Laboratory results published in ChEMBL document CHEMBL4304743, “Discovery of ( E)- N1-(3-Fluorophenyl)- N3-(3-(2-(pyridin-2-yl)vinyl)-1 H-indazol-6-yl)malonamide (CHMFL-KIT-033) as a Novel c-KIT T670I Mutant Selective Kinase Inhibitor for Gastrointestinal Stromal Tumors (GISTs)” (J Med Chem, 2019).
The source made the active and inactive calls. The rule behind the calls is not given here.

How the values were obtained:
[1] = system: Mast/stem cell growth factor receptor Kit (Homo sapiens), P10721 [N822K]; experiment: Inhibition of TEL fused c-KIT N822K mutant (unknown origin) transfected in mouse BAF3 cells assessed as growth inhibition after 72 hrs by CCK8 assay; assay type: cell-based
How it was run: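 Tel-c-KIT-transformed BaF3 lines (IL-3 independent) kept in RPMI 1640 with 10% FBS, 2% L-glutamine and pen/strep. Cells at 1.5 to 5 × 10^4 cells/mL mixed with graded compound and incubated 72 h at 37 °C, 5% CO2. Viability by CCK-8 absorbance at 450 nm, normalized to DMSO. GI50 from dose–response fit.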

Homo sapiens [2] = organism: Homo sapiens; experiment: Selectivity ratio, ratio of IC50 for wild-type His-tagged c-KIT (unknown origin) expressed in baculovirus infected sf9 cells to IC50 for His-tagged c-KIT T670I mutant (544 to 935 residues) (unknown origin) expressed in baculovirus infected sf9 cells
How it was run: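 Purified protein: His-tagged c-KIT wt or T670I, residues 544−935, expressed in baculovirus-infected SF9 cells. Purified by Ni-NTA then Superdex-200. Enzyme (wt 20 ng/µL, T670I 15 ng/µL) preincubated with inhibitor 60 min at room temperature. Then ATP/substrate added (50 µM ATP) and run 1 h at 37 °C. ADP-Glo luminescence read-out; IC50 from fitted dose–response curves.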

[3] = target: T1, Mast/stem cell growth factor receptor Kit (Homo sapiens, UniProt P10721); experiment: Inhibition of wild type c-KIT phosphorylation at Y823 residue in human COLO320DM cells after 2 hrs by Western blot analysis; assay type: cell-based
[4] = target: T1, Mast/stem cell growth factor receptor Kit; experiment: Inhibition of TEL fused wild type c-KIT (unknown origin) transfected in mouse BaF3 cells assessed as reduction in phosphorylation at Y823 residue after 2 hrs by Western blot analysis; assay type: cell-based
[5] = system: Mast/stem cell growth factor receptor Kit (Homo sapiens), P10721 [UNDEFINED MUTATION]; experiment: Binding affinity to human partial length c-KIT V559D/[…] double mutant (Y545 to D952 residues) expressed in bacterial expression system assessed as enzyme remaining activity at 1 uM by Kinomescan method relative to control
How it was run: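 KINOMEscan binding profile (DiscoverX) run at 1 μM against a panel of 468 kinases and mutants. Read-out is percent of control (%Ctrl) remaining bound.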

[6] = system: Mast/stem cell growth factor receptor Kit (Homo sapiens), P10721 [UNDEFINED MUTATION]; experiment: Inhibition of c-KIT 560 to 578 deletion mutant in human GISTT1 cells assessed as reduction in c-KIT autophosphorylation at Y703 residue at 0.1 uM to 3 uM after 1 hr by Western blot analysis; assay type: cell-based
How it was run: (§1)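 Serial compound dilutions applied for 1 h to GIST-T1, GIST-T1-T670I (CRISPR/Cas9 T670I knock-in, clone confirmed by Sanger sequencing) or GIST-5R cells in DMEM with 10% FBS. Cells then lysed and phospho-proteins detected by standard Western blotting.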

[7] = system: Mast/stem cell growth factor receptor Kit (Homo sapiens), P10721 [UNDEFINED MUTATION]; experiment: Inhibition of c-KIT 560 to 578 deletion/T670I double mutant in human GISTT1 cells assessed as reduction in c-KIT autophosphorylation at Y703 residue at 0.1 uM to 3 uM after 1 hr by Western blot analysis; assay type: cell-based; how it was run: as §1
[8] = system: Mast/stem cell growth factor receptor Kit (Homo sapiens), P10721 [UNDEFINED MUTATION]; experiment: Inhibition of c-KIT 560 to 578 deletion/T670I double mutant in human GIST5R cells assessed as reduction in c-KIT autophosphorylation at Y703 residue at 0.1 uM to 3 uM after 1 hr by Western blot analysis; assay type: cell-based; how it was run: as §1
Homo sapiens [9] = organism: Homo sapiens; experiment: Induction of apoptosis in human GIST5R cells harboring c-KIT 560 to 578 deletion/T670I double mutant assessed as increase in cleaved PARP level after 24 hrs by Western blot analysis; assay type: functional, cell-based
How it was run: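 GIST cells grown in DMEM with 10% FBS, treated 24 h with serially diluted compound; apoptosis read by Western blot for PARP, with GAPDH as loading control.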

[10] = AUC (0 to infinity) in Sprague-Dawley rat at 1 mg/kg, iv measured after 2 to 720 mins by LC-tandem mass spectrometry analysis; assay type: ADME, organism-based; parameters: dose 1 mg/kg, route intravenous, time infinity; settings: in vivo
How it was run: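 Male Sprague-Dawley rats (190-210 g), fasted 12 h, randomized into two groups: 1 mg/kg i.v. or 10 mg/kg p.o., both formulated in 10% DMSO/90% of 5% glucose water. Blood sampled at 2-720 min (i.v.) or 5-720 min (p.o.). Plasma protein-precipitated with methanol, caffeine internal standard, LC-MS/MS. Noncompartmental analysis; triplicate, ±SD.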

[11] = AUC (0 to infinity) in mouse at 1 mg/kg, iv measured after 2 to 720 mins by LC-tandem mass spectrometry analysis; assay type: ADME, organism-based; parameters: dose 1 mg/kg, time infinity, route intravenous; settings: in vivo
How it was run: (§2)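 Mice dosed 1 mg/kg i.v. or 10 mg/kg p.o.; plasma drug levels by LC-MS/MS, parameters by noncompartmental analysis; values not from triplicate testing.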

[12] = Apparent clearance in mouse at 1 mg/kg, iv measured after 2 to 720 mins by LC-tandem mass spectrometry analysis; assay type: ADME, organism-based; settings: in vivo, read-out: CL(app) (converted); how it was run: as §2
[13] = AUC (0 to t) in mouse at 10 mg/kg, po measured after 5 to 720 mins by LC-tandem mass spectrometry analysis; assay type: ADME, organism-based; settings: in vivo; how it was run: as §2
Mus musculus [14] = experiment: Inhibition of AKT phosphorylation at […] residue in tumor of human GIST5R cells xenografted in nude mouse at 100 mg/kg, po administered as single dose and measured at 2 hrs; assay type: functional, organism-based
How it was run: (§3)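 Female nu/nu mice bearing subcutaneous GIST-5R tumors (cells in Matrigel, right flank) given one oral dose of 100 mg/kg in 0.5% methylcellulose/0.4% Tween80. Tumors collected over a 2 h time course. p-c-KIT, p-ERK and p-AKT measured alongside plasma drug levels.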

Mus musculus [15] = experiment: Inhibition of c-KIT phosphorylation at Y703 residue in tumor of human GIST5R cells xenografted in nude mouse at 100 mg/kg, po administered as single dose and measured after 2 hrs; assay type: functional, organism-based; how it was run: as §3
Mus musculus [16] = experiment: Inhibition of c-KIT phosphorylation at Y823 residue in tumor of human GIST5R cells xenografted in nude mouse at 100 mg/kg, po administered as single dose and measured after 2 hrs; assay type: functional, organism-based
How it was run: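 Female nu/nu mice bearing subcutaneous GIST-5R xenografts (cells in Matrigel, right flank) given one oral gavage dose of 100 mg/kg in HKI suspension (0.5% methocellulose/0.4% Tween80 in ddH2O). Tumors collected over a 2 h time course; p-c-KIT, p-ERK and p-AKT assessed by Western blot; plasma drug levels monitored in parallel.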

[17] = Antitumor activity against human GIST5R cells xenografted in nude mouse assessed as tumor weight at 50 mg/kg, po administered […] via gavage for 28 days (reference value: 0.59g); assay type: functional
How it was run: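 Female nu/nu mice (5 weeks old) given subcutaneous right-flank GIST-5R cells in Matrigel. Dosing began at tumors of 200-400 mm3; randomized, 4 mice per group. Daily oral dosing (QD) at 25, 50 or 100 mg/kg in 0.5% methylcellulose/0.4% Tween80, or vehicle alone, for 28 days. Body weight and tumor volume, (W²×L)/2, measured daily; mean±SEM.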

Chain of Mast/stem cell growth factor receptor Kit (Homo sapiens), P10721 [UNDEFINED MUTATION] (P10721 whole entry, looked up, stated change not applied, the tested form may be a part): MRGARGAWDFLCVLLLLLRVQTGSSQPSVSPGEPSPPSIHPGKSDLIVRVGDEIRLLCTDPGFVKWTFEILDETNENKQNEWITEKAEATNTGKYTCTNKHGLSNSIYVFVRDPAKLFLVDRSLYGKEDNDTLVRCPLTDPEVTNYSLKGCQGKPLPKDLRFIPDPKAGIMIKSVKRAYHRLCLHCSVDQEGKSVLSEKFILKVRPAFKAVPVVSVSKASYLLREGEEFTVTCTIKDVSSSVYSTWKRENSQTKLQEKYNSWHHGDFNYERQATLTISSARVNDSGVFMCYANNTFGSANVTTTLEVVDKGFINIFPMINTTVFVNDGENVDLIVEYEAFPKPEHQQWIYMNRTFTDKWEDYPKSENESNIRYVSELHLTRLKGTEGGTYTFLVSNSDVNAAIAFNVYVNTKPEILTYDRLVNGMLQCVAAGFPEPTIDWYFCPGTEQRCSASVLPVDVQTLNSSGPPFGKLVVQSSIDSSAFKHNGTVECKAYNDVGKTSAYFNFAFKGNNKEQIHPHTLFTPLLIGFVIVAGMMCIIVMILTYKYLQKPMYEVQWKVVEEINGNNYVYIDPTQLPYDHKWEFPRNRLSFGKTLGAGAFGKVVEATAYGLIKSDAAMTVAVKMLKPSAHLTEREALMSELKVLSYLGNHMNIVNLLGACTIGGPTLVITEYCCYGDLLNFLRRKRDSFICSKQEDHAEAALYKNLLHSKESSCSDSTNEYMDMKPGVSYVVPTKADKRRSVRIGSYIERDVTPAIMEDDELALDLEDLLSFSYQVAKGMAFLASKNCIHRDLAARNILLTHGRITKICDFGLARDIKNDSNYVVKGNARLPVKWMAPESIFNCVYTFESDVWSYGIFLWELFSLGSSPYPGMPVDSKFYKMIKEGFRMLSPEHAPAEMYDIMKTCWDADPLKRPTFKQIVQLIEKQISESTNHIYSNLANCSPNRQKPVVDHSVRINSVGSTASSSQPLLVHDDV
T1 sequence (P10721 whole entry, the tested form may be a part): as the sequence (P10721 whole entry, looked up, stated change not applied, the tested form may be a part) above
Chain of Mast/stem cell growth factor receptor Kit (Homo sapiens), P10721 [N822K] (P10721 whole entry N822K, the tested form may be a part): as the sequence (P10721 whole entry, looked up, stated change not applied, the tested form may be a part) above, with N822K counted along it

With `O=C(CC(=O)Nc1ccc2c(/C=C/c3ccccn3)n[nH]c2c1)Nc1cccc(F)c1` the GI50 [1] was 6060 nM, the Ratio IC50 (Homo sapiens [2]) was 12 and the EC50 [3] was 2050 nM. The EC50 [4] was > 1000 nM, the Activity [5] was < 1% and the inhibition [6] was “Active”. For the same compound, the inhibition [7] was “Active”, the inhibition [8] was “Active” and the Activity (Homo sapiens [9]) was “Dose-dependent effect”. The AUC(0-inf) [10] was 307 ng·h/mL, the AUC(0-inf) [11] was 901 ng·h/mL and the clearance [12] was 18.3 mL/min/kg. For the same compound, the AUC(0-t) [13] was 1470 ng·h/mL, the inhibition (Mus musculus [14]) was “Active” and the inhibition (Mus musculus [15]) was “inactive”. For the same compound, the inhibition (Mus musculus [16]) was “inactive” and the Activity [17] was 0.25 g.
